# Measurements as given in ChEMBL document CHEMBL1806383, “Optimisation of pharmacokinetic properties to afford an orally bioavailable and selective V1A receptor antagonist” (Bioorg Med Chem Lett, 2011).
# Assays:
# [1] = Apparent permeability of the compound from apical to basolateral side of human Caco2 cells; type: ADME, cell-based; conditions: Caco-2
# [2] = Oral bioavailability in Sprague-Dawley rat at 10 mg/kg; type: ADME, organism-based; conditions: in vivo
# Method in brief: (§1)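 Male Sprague–Dawley rat, oral 10 mg/kg in 0.5% (w/v) gelatin in 5% (w/v) mannitol.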
# Rattus norvegicus [3] = assay: Volume of distribution at steady state in Sprague-Dawley rat at 10 mg/kg, po; type: ADME, organism-based; parameters: dose 10 mg/kg, route oral; conditions: in vivo; method in brief: as §1
# [4] = Oral bioavailability in Sprague-Dawley rat at 5 mg/kg; type: ADME, organism-based; conditions: in vivo
# Method in brief: (§2)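 Male Sprague–Dawley rat, oral 5 mg/kg in 0.5% (w/v) gelatin in 5% (w/v) mannitol.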
# Rattus norvegicus [5] = assay: Volume of distribution at steady state in Sprague-Dawley rat at 5 mg/kg, po; type: ADME, organism-based; parameters: dose 5 mg/kg, route oral; conditions: in vivo; method in brief: as §2
# [6] = Volume of distribution at steady state in Sprague-Dawley rat at 1 mg/kg, iv and 5 mg/kg, po; type: ADME, organism-based; conditions: in vivo, read-out: Vdss
# Method in brief: (§3)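 Male Sprague–Dawley rats; iv 1 mg/kg in 30% DMA in saline and po 5 mg/kg in 0.5% (w/v) gelatin in 5% (w/v) mannitol.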
# [7] = Tmax in cynomolgus monkey at 1 mg/kg, iv and 3 mg/kg, po; type: ADME, organism-based, Macaca fascicularis; conditions: in vivo
# Method in brief: (§4)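 Cynomolgus monkey; iv 1 mg/kg in 30% DMA in saline and po 3 mg/kg in 0.5% (w/v) gelatin in 5% (w/v) mannitol.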
# [8] = Cmax in cynomolgus monkey at 1 mg/kg, iv and 3 mg/kg, po; type: ADME, organism-based, Macaca fascicularis; conditions: in vivo; method in brief: as §4
# [9] = Cmax in Sprague-Dawley rat at 1 mg/kg, iv and 5 mg/kg, po; type: ADME, organism-based; conditions: in vivo; method in brief: as §3
# [10] = Volume of distribution at steady state in cynomolgus monkey at 1 mg/kg, iv and 3 mg/kg, po; type: ADME, organism-based, Macaca fascicularis; conditions: in vivo, read-out: Vdss; method in brief: as §4
# [11] = Tmax in Sprague-Dawley rat at 1 mg/kg, iv and 5 mg/kg, po; type: ADME, organism-based; conditions: in vivo; method in brief: as §3
# [12] = Oral bioavailability in cynomolgus monkey at 3 mg/kg; type: ADME, organism-based, Macaca fascicularis; conditions: in vivo; method in brief: as §4
SMILES,Papp A→B [1] [×10⁻⁶ cm/s],further results
O=C(Cc1ccc(Cl)cc1)N[C@H](Cc1ccc(Cl)cc1)C(=O)N[C@H]1C[C@H]2CC[C@@H](C1)N2,< 10,
O=C(Cc1ccc(Cl)cc1)N[C@H](Cc1ccc(Cl)cc1)C(=O)NC1CCCNCC1 (some centres not stated),< 10,
O=C(Cc1ccc(Cl)cc1)N[C@H](Cc1ccc(Cl)cc1)C(=O)NC1CCNCC1,< 10,
CN1CCC(NC(=O)[C@@H](Cc2ccc(Cl)cc2)NC(=O)Cc2ccc(Cl)cc2)CC1,< 10,
CN1CCN(CCCNC(=O)[C@@H](Cc2ccc(Cl)cc2)NC(=O)Cc2ccc(Cl)cc2)CC1,< 10,
CN(C)CCCNC(=O)[C@@H](Cc1ccc(Cl)cc1)NC(=O)Cc1ccc(Cl)cc1,< 10,
CN(C)CCCNC(=O)[C@@H](Cc1ccc(Cl)cc1)NC(=O)C1(c2ccc(Cl)cc2)CC1,< 10,
CCCNC(=O)[C@@H](Cc1ccc(Cl)cc1)NC(=O)Cc1ccc(Cl)cc1,< 10,
O=C(Cc1ccc(Cl)cc1)N[C@H](Cc1ccc(Cl)cc1)C(=O)NCCCO,,bioavailability [2]: 43%; Vdss (Rattus norvegicus [3]): 2 L/kg
CN(C)[C@H]1CC[C@H](NC(=O)[C@@H](Cc2ccc(Cl)cc2)NC(=O)Cc2ccc(Cl)cc2)CC1,< 10,
CN(C)[C@H]1CC[C@H](NC(=O)[C@@H](Cc2ccc(Cl)cc2)NC(=O)C2(c3ccc(Cl)cc3)CC2)CC1,< 10,bioavailability [4]: 17%; Vdss (Rattus norvegicus [5]): 9 L/kg
COc1ccc(C[C@@H](NC(=O)C2(c3ccc(Cl)cc3)CC2)C(=O)N[C@H]2CC[C@H](N(C)C)CC2)cc1,< 10,
CN(C)[C@H]1CC[C@H](NC(=O)[C@@H](Cc2ccc(F)cc2)NC(=O)C2(c3ccc(Cl)cc3)CC2)CC1,< 10,
CN(C)[C@H]1CC[C@H](NC(=O)[C@@H](Cc2ccc(Cl)cc2)NC(=O)C2(c3ccc(Cl)cc3)CCC2)CC1,< 10,
CN(C)[C@H]1CC[C@H](NC(=O)[C@@H](Cc2ccc(Cl)cc2)NC(=O)C2(c3ccc(F)cc3)CCCC2)CC1,< 10,
CN(C)[C@H]1CC[C@H](NC(=O)[C@@H](Cc2ccc(Cl)cc2)NC(=O)C2(c3ccc(F)cc3)CC2)CC1,< 10,Vd [6]: 11.8 L/kg; bioavailability [4]: 30%; Tmax [7]: 2.7 h; Cmax [8]: 41 ng/mL; Cmax [9]: 35 ng/mL; Vd [10]: 6.4 L/kg; Tmax [11]: 5.8 h; bioavailability [12]: 20%
CN(C)[C@H]1CC[C@H](NC(=O)[C@@H](Cc2ccc(Cl)cc2)NC(=O)Cc2ccc(F)cc2)CC1,< 10,
O=C(Cc1ccc(Cl)cc1)N[C@H](Cc1ccc(Cl)cc1)C(=O)N[C@H]1CC[C@@H](O)CC1,< 10,
CC(CCO)NC(=O)[C@@H](Cc1ccc(Cl)cc1)NC(=O)Cc1ccc(Cl)cc1 (stereo in doubt; 17c),< 10,
O=C(Cc1ccc(Cl)cc1)N[C@H](Cc1ccc(Cl)cc1)C(=O)NC1CCCC(O)C1 (stereo in doubt; 17e),< 10,
O=C(Cc1ccc(Cl)cc1)N[C@H](Cc1ccc(Cl)cc1)C(=O)NC1CCCCC1O (stereo in doubt; 17h),> 20,
